Activity calls are given as the source filed them. The calls are words filed in the database; no cut-off is given here.

What is called IC50 is the concentration at which inhibition is half-maximal.

The test system of one data set is MCF7. In words: Induction of human MCF7 cells growth containing endogenous ERalpha receptor at 1 uM by MTT assay relative to estradiol. The format is functional. Summed up: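 Breast cancer cells at 8000/well in phenol red-free MEM, 1 μg/mL insulin, 5% charcoal-stripped FBS; after 72 h, 96 h exposure; MTT formazan at 550 nm.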
In data set [1] the target is T1, Estrogen receptor (Homo sapiens) (UniProt P03372).
T1 sequence (whole entry): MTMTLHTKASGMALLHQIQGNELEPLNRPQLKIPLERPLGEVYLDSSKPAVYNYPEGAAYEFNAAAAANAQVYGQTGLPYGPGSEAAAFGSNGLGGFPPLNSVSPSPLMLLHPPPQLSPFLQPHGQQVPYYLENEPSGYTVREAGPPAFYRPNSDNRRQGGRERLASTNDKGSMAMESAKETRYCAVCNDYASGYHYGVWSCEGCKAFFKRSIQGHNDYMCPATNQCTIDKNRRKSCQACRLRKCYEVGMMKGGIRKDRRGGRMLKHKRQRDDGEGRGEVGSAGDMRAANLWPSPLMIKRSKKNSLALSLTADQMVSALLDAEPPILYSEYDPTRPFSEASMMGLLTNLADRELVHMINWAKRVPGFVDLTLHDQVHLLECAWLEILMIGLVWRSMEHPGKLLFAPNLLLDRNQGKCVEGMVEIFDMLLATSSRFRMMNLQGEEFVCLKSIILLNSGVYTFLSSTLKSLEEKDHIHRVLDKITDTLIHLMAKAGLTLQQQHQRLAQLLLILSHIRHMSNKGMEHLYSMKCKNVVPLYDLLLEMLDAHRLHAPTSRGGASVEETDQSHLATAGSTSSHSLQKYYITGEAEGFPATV
In words: Agonist activity at ERalpha in human MCF7:D5L cells assessed as induction of ERE-dependent luciferase expression at 1 uM relative to estradiol. Type of data set: functional, cell-based.

The target in data set [2] is T1, Estrogen receptor (Homo sapiens). The experiment in a line: Antagonist activity at ERalpha in human MCF7:D5L cells assessed as inhibition of ERE-dependent luciferase expression at 1 uM relative to ICI-182780. Type of data set: functional, cell-based.
Data set [3] addresses Estrogen receptor beta (Homo sapiens) (UniProt Q92731). In words: Agonist activity at ERbeta in HEK293 cells assessed as induction of ERE-dependent luciferase expression at 1 uM relative to estradiol. Type of data set: functional, cell-based.
Data set [4] has the same target. The experiment in a line: Antagonist activity at ERbeta in HEK293 cells assessed as inhibition of ERE-dependent luciferase expression at 1 uM relative to ICI-182780. The format is functional, cell-based. The arrangement: scale not given: the % may be the effect or the level left.
For data set [5], the target named is T1, Estrogen receptor (Homo sapiens). The experiment in a line: Agonist activity at estrogen receptor in human Ishikawa cells assessed as induction of ERE-dependent alkaline phosphatase level at 1 uM relative to estradiol. The format is functional, cell-based.
The target is the same in data set [6]. The experiment in a line: Antagonist activity at estrogen receptor in human Ishikawa cells assessed as inhibition of ERE-dependent alkaline phosphatase levels at 1 uM relative to ICI-182780. The format is functional, cell-based. More on the design: scale not given: the % may be the effect or the level left.
The test system of a further data set is Ishikawa. In words: Induction of human Ishikawa cells growth containing endogenous ERalpha receptor at 1 uM by MTT assay relative to estradiol. The format is functional, cell-based. Summed up:
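Endometrial cells at 8000/well in phenol red-free MEM, 1 μg/mL insulin, 5% charcoal-stripped FBS; compound added 24 h after plating, 96 h exposure; MTT at 550 nm.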
For orientation: Formazan colour is commonly taken as a measure of viable cells.

The subject of the next data set is LNCaP. The experiment in a line: Induction of human LNCAP cells growth containing endogenous […] receptor at 1 uM by MTT assay relative to estradiol. Type of data set: functional, cell-based. A digest of the protocol: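 Prostate cells at 5000/well on polylysine-coated wells in phenol red-free RPMI with 10% charcoal-stripped FBS; after 72 h, 96 h exposure; MTT at 550 nm.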

The subject of data set [7] is PC-12. The experiment in a line: Cytotoxicity against rat PC12 cells at 0.1 to 10 uM after 24 to 72 hrs by MTT assay. Type of data set: cell-based. Particulars: pc-12, 10 µM. Summed up: (§1)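 Seeded at 2×10^4 cells/mL in serum-containing medium (PC12: RPMI 1640, 10% horse serum, 5% FBS; HEK293 and HT22: DMEM, 10% FBS) for 24 h, then 0.1, 1 or 10 μM compound for 24, 48 or 72 h. MTT 5 mg/mL, 4 h, 37 °C; DMSO-dissolved formazan read at 570 nm; % of untreated control; three replicates, three experiments.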

In the next data set the test system is HEK293. The experiment in a line: Cytotoxicity against HEK293 cells at 0.1 to 10 uM after 24 to 72 hrs by MTT assay. The format is cell-based. The settings on record: human, hek293, 10 µM. A digest of the protocol: as §1
A short description of data set [8]: Cytotoxicity against mouse HT22 cells at 0.1 to 10 uM after 24 to 72 hrs by MTT assay. The format is cell-based. The settings on record: ht-22, 10 µM. A digest of the protocol: as §1
For data set [9], the system named is PC-12. The experiment in a line: Neuroprotective activity in rat PC12 cells assessed as inhibition of serum deprivation-induced apoptosis after 24 hrs by APO Percentage apoptosis assay. Type of data set: functional, cell-based. The settings on record: PC-12, 24 h.
In data set [10] the test system is PC-12. In words: Neuroprotective activity in rat PC12 cells assessed as inhibition of serum deprivation-induced apoptosis after 24 hrs by FACS flow cytometry. Type of data set: functional, cell-based. Summed up: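 PC12 cells (10^6/well) 24 h in serum-free medium with BSA plus 100 nM steroid; stained with 2 μg/mL annexin V-FITC (10 min, dark, HEPES/CaCl2 buffer pH 7.4) and propidium iodide, analysed by flow cytometry within 20 min, 10000 cells per treatment; at least four experiments in triplicate.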

Data set [11] can be described thus: Displacement of [3H]DHEA from DHEA-binding site in rat PC12 cell membranes by […] counting. More on the design: species or system Membrane. The settings on record: pc-12. On the technique in general: Displacement assays read how much labelled ligand stays bound in the presence of the test substance.
In data set [12] the test system is PC-12. In words: Neuroprotective activity against serum deprivation-induced apoptosis in rat PC12 cells assessed as increase in antiapoptotic protein Bcl2 levels at 10 nM after 12 hrs by Western blot. The format is functional, cell-based. A digest of the protocol: (§2)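 PC12 cells cultured 12 h in serum-free medium (0.1% BSA, 10 nM haloperidol) with 10 nM steroid; total protein extracts Western blotted for Bcl-2 or Bcl-xL, band intensity by densitometry normalized to actin; % of control; three independent experiments.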

For data set [13], the system named is PC-12. The experiment in a line: Neuroprotective activity against serum deprivation-induced apoptosis in rat PC12 cells assessed as increase in antiapoptotic protein Bcl-XL levels at 10 nM after 12 hrs by Western blot. The format is functional, cell-based. Summed up: as §2
On the technique in general: Immunoblotting shows a protein as a band on a membrane.

Data set [14] has as its system PC-12. The experiment in a line: Neuroprotective activity in rat PC12 cells assessed as inhibition of serum deprivation-induced apoptosis at 100 nM after 24 hrs by APO Percentage apoptosis assay. Type of data set: functional, cell-based. Summed up:
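PC12 cells cultured 24 h in serum-free medium with BSA and 10 nM haloperidol plus 100 nM steroid. Apoptotic cells stained with APOPercentage dye, dye released and read at 550 nm (reference 620 nm); expressed relative to serum-free control; at least four experiments in triplicate.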

For data set [15], the system named is PC-12. The experiment in a line: Induction of dopamine release in rat PC12 cells at 10 nM after 10 mins by radioimmunoassay relative to control. Type of data set: functional. Summed up:
(§3)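 PC12 cells at 10^6/well on poly(L-lysine) exposed to 10 nM steroid in serum-free medium for 5–30 min or 3–48 h; 1 mL supernatant acidified with 0.1 M HCl; dopamine measured by 125I radioimmunoassay after COMT conversion to 3-methoxytyramine and acylation. Expressed as % of untreated cells; four independent experiments.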

The subject of data set [16] is PC-12. In words: Induction of dopamine release in rat PC12 cells at 10 nM after 24 hrs mins by radioimmunoassay. The format is functional, cell-based. A digest of the protocol: as §3
In data set [17] the test system is PC-12. In words: Induction of tyrosine hydroxylase mRNA expression in rat PC12 cells at 10 nM after 6 hrs mins by RT-PCR. Type of data set: functional, cell-based. Summed up:
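PC12 cells incubated 6 h with 10 nM steroid; TH mRNA measured by RT-PCR, 33 cycles, 368 bp product on 2% agarose gel, normalized to GAPDH mRNA.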

Chain of Estrogen receptor beta (Homo sapiens) (Q92731 whole entry): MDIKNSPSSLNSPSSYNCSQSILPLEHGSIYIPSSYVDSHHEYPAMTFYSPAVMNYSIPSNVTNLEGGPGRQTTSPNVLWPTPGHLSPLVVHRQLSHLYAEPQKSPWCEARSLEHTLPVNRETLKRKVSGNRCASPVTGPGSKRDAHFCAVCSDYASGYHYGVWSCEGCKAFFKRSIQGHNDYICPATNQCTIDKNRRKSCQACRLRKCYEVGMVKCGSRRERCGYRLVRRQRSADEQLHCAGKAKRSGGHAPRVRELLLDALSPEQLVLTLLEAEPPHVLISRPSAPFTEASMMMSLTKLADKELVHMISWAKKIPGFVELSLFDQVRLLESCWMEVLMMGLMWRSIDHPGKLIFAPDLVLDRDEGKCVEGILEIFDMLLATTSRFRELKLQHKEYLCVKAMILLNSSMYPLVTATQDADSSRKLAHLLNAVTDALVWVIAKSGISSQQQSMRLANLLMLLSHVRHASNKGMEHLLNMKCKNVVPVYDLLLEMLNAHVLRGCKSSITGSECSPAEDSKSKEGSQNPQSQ

Turning to `C[C@]12CC[C@H](O)CC1=CC[C@@H]1[C@@H]2CC[C@@]2(C)[C@H]1CC[C@]21O[C@H]1CO`, the result (with MCF7; in data set [1]; in [2]; in data set [3]; in data set [4]; in [5]) was inactive. The outcome (in data set [6]; in the data set on Ishikawa; with LNCaP) was inactive. The Activity entry (in the data set with PC-12 [7]; in the data set with HEK293; in data set [8]) was “Non-toxic” throughout. In addition, the IC50 in the data set on PC-12 [9] was found to be 99 nM; in data set [11] it was 0.11 nM. Further, the result in the data set with PC-12 [10], in the data set on PC-12 [12] and in the data set with PC-12 [13] was Active.

For `C[C@@]1(O)CC[C@@]2(C)C(=CC[C@@H]3[C@@H]2CC[C@]2(C)C(=O)CC[C@@H]32)C1`, the inhibition result in the data set on PC-12 [14] was “inactive”.

`C[C@]12CC[C@@](O)(CC#N)CC1=CC[C@@H]1[C@@H]2CC[C@]2(C)C(=O)CC[C@@H]12`: the inhibition result with PC-12 [14] was “inactive”.

With `C[C@]12CC[C@H](O)CC1=CC[C@@H]1[C@@H]2CC[C@@]2(C)[C@H]1CC[C@]21O[C@@H]1CO`, the outcome (with MCF7; in data set [1]; in data set [2]; in data set [3]; in [5]; with Ishikawa) was inactive. The outcome with LNCaP was inactive. In the data set with PC-12 [15], the “fold change (FC)” value was found to be 2. Besides, the outcome in the data set with PC-12 [16], with PC-12 [17], in the data set with PC-12 [10], in the data set with PC-12 [12] and with PC-12 [13] was Active. The Activity in data set [4] is 31%; in [6] it was 24%; in the data set with PC-12 [7] it was “Non-toxic”; in the data set with HEK293, “Non-toxic”; in data set [8] it was “Non-toxic”. The results for the IC50 (with PC-12 [9]; in data set [11]) were 6.4 nM and 18.6 nM, respectively.

Consider `C[C@]12CC[C@@](O)(CN=[N+]=[N-])CC1=CC[C@@H]1[C@@H]2CC[C@]2(C)C(=O)CC[C@@H]12`, for which, in the data set on PC-12 [14], the inhibition result was “inactive”.

For `C[C@]12CC[C@H](O)CC1=CC[C@@H]1[C@@H]2CC[C@]2(C)C(=O)CC[C@@H]12` [PRASTERONE], the figures for the IC50 (with PC-12 [9]; in data set [11]) were 0.29 nM and 1.65 nM, respectively.

Turning to `CCCC[C@@]1(O)CC[C@@]2(C)C(=CC[C@@H]3[C@@H]2CC[C@]2(C)C(=O)CC[C@@H]32)C1`, the inhibition result with PC-12 [14] is “inactive”.

`CO[C@H]1CC[C@H]2[C@@H]3CC=C4C[C@@H](O)CC[C@]4(C)[C@H]3CC[C@]12C`: the inhibition entry with PC-12 [14] was “inactive”.

Turning to `COC[C@]1(O)CC[C@@]2(C)C(=CC[C@@H]3[C@@H]2CC[C@]2(C)C(=O)CC[C@@H]32)C1`, the inhibition entry in the data set on PC-12 [14] was “inactive”.

On to `C[C@]12CC[C@H](O)CC1=CC[C@@H]1[C@@H]2CC[C@@]2(C)[C@H]1CC[C@@]21CO1`, for which the Activity in the data set on MCF7 is 33%; in [1], 29%; in data set [5], 22%; with PC-12 [7], “Non-toxic”; in the data set on HEK293 it was “Non-toxic”; in [8], “Non-toxic”. Besides, the “fold change (FC)” value in the data set with PC-12 [15] amounted to 2. Further, the outcome in the data set with PC-12 [16], in the data set with PC-12 [17], with PC-12 [10], in the data set on PC-12 [12] and with PC-12 [13] was Active. Moreover, the outcome (in data set [2]; in [3]; in data set [4]; in data set [6]; in the data set with Ishikawa; in the data set on LNCaP) was inactive. Besides, the IC50 stood at 0.19 nM with PC-12 [9] and 0.04 nM in data set [11].

For `C[C@]1(O)CC[C@@]2(C)C(=CC[C@@H]3[C@@H]2CC[C@]2(C)C(=O)CC[C@@H]32)C1`, the inhibition entry in the data set with PC-12 [14] is “inactive”.

The values above are taken from ChEMBL document CHEMBL1154375, “Novel dehydroepiandrosterone derivatives with antiapoptotic, neuroprotective activity” (J Med Chem, 2009).
